Source: PubChem BioAssay (Sanford-Burnham Center for Chemical Genomics)
Apaf-1 act: human Apaf-1 activation; Apaf-1 apoptosome caspase-3 activation, DEVD-Rh110 fluorescence; hits give low values; activity change, negative = activation, % at 20 µM; 330,000 compounds, 0.31% hits;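 active = activity change at or below -40% at 20 µM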
Target sequence (O14727 whole entry, looked up): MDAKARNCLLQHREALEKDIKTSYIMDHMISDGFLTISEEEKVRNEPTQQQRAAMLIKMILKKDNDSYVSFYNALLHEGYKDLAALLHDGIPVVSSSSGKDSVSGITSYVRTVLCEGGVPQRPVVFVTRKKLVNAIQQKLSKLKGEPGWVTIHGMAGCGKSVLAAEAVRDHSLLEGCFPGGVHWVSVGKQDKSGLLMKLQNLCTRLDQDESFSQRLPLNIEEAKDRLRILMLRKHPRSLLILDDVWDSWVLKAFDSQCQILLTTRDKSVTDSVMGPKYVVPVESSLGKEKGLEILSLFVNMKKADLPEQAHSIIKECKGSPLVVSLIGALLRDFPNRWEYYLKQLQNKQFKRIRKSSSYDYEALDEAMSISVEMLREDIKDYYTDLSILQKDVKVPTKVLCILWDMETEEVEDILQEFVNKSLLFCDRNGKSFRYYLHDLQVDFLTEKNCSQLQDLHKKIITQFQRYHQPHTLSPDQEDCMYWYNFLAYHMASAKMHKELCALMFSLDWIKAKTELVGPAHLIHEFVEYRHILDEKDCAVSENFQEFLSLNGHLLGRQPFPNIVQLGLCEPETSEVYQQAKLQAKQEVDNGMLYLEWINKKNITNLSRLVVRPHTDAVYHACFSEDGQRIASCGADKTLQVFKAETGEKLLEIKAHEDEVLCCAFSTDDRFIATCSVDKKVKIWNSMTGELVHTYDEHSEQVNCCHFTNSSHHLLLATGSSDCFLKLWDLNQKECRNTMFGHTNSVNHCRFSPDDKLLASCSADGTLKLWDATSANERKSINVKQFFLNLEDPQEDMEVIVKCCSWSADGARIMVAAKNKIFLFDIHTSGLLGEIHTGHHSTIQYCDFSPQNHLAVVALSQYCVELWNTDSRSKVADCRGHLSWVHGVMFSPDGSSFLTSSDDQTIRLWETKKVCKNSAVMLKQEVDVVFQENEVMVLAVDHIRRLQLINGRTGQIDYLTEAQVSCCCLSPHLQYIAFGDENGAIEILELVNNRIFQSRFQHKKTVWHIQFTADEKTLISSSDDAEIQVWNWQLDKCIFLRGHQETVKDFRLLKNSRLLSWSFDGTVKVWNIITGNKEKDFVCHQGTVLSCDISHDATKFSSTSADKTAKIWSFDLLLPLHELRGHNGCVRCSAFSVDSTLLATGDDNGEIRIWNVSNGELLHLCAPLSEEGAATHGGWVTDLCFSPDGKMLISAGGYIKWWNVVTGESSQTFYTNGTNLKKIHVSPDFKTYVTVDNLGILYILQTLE
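Material: biochemical Apaf-1 apoptosome reconstitution; Medium: 20 mM HEPES buffer, pH 7.5, containing CHAPS and BSA; Reagent: dATP, cytochrome c, and (Z-DEVD)2-Rh110 caspase-3 substrate; Times: 30 min preincubation, 50 min reaction, room temperature; Signal: Rh110 fluorescence, excitation 480 nm, emission 540 nm; Measure: Caspase-3 activity via Apaf-1.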
Rh110 interf act: interferes with Rh110 fluorescence, flagging false Apaf-1 activators | shares compounds with Apaf-1 act | Rh110 fluorescence interference, quenched caspase reaction, Ex480/Em540 | fluorescence interference (activity change), % at 20 µM, hits read low | 980 tested, under 10 active;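 active = mean activity change at or below -40% when tested at 20 µM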
Apaf-1 act conf2: confirmation of human Apaf-1 activators | 980 compounds, 5% hits | reconstituted apoptosome caspase-3 activity, DEVD-Rh110 fluorescence; hits give low values | activity change, negative = activation, % at 20 µM | shares compounds with Apaf-1 act;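 active = mean activity change at or below -40%, meaning activation of 40% or more, at 20 µM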
Fluor interf act: Apaf-1 activator counter-screen fluorescence artifact | fluorescence interference counterscreen, Apaf-1 activator assay | shares compounds with Apaf-1 act | EC50, µM | AID 588592 | 55 tested, under 10 active; call rule not given here
The depositor's hits bear a star. A selection follows.

Screening C=CCNc1oc(-c2ccc(OCC)cc2)nc1C#N returned Apaf-1 act -52*, Rh110 interf act 12 and Apaf-1 act conf2 15.
For CC(=O)c1c(O)cc(C)n(Cc2ccccc2)c1=O the results were Apaf-1 act -71*, Rh110 interf act 10 and Apaf-1 act conf2 9.
C#CCOCCOCCOCCNc1nc(N2CCN(C(=O)C([C@@H](C)O)n3cc([C@@H](N)CCCCN)nn3)CC2)nc(N2CCN(C(=O)[C@H](CCCN=C(N)N)n3cc(C(N)[C@@H](C)CC)nn3)CC2)n1 (stereo partly drawn) was read as Apaf-1 act 46.
`CCCCCCCCCn1c2c(c(=N)c3c1CCC3)CCC2` gave Apaf-1 act 50.
For NC1=NC[C@@H](CC2CCCCC2)N1CCc1cc(C(F)(F)F)cc(C(F)(F)F)c1 the results were Apaf-1 act 79.
Screening COc1ccc2nc3cccc(OC)c3nc2c1 returned Apaf-1 act 97.
CCCC[n+]1ccn(C2=C([O-])c3ccccc3C(=O)/C2=N\S(=O)(=O)c2ccc(Br)cc2)c1 was read as Apaf-1 act 59.
Cc1[nH]c2ccccc2c1C(C#N)(C#N)C1C(=O)c2ccccc2C1=O was read as Apaf-1 act 73.
CC/C(=N/Nc1ccccc1C)c1cnnc(SC)n1 was read as Apaf-1 act 41.
`CC(=O)Nc1ccc2c(c1)N(C(=O)CN(C)C)c1ccccc1CC2` gave Apaf-1 act 43.
COc1ccc(CNc2ccc3cn[nH]c3c2)c(OC)c1OC was read as Apaf-1 act 46.
`O=C(C1CCCCC1)N(Cc1ccccc1)c1ccccn1` gave Apaf-1 act -154*, Rh110 interf act -5 and Apaf-1 act conf2 2.
CCOC(=O)N=Nc1c2ccccc2c2nc3no[nH]c3nc12 was read as Apaf-1 act 88.
`CN(C)Cc1c(C(=O)N/N=C/c2cccc(OCc3c(F)cccc3Cl)c2)nnn1-c1nonc1N` gave Apaf-1 act -96*, Rh110 interf act -4 and Apaf-1 act conf2 11.
For Cc1ccc(S(=O)(=O)N(C)C)cc1NC(=O)CSc1nc2ncc(Cl)cc2[nH]1 the results were Apaf-1 act -111*, Rh110 interf act 3 and Apaf-1 act conf2 19.
Screening COc1ccc(-c2cc(=O)n(-c3ccc([N+](=O)[O-])cc3)[nH]2)cc1 returned Apaf-1 act 65.
For Cc1cnc(C(=O)NC2CC(C)(C)Cc3c2cnn3-c2ccccc2)cn1 (stereo not drawn) the results were Apaf-1 act -85*, Rh110 interf act 1 and Apaf-1 act conf2 7.
For O=C1CCc2ccc(OCCCCN3CCN(c4cccc(Cl)c4Cl)CC3)cc2N1 the results were Apaf-1 act 43.
For Cc1sc2ncnc(N3CCC(C(=O)Nc4ccc(Cl)c(Cl)c4)CC3)c2c1C the results were Apaf-1 act 42.
COc1ccc(Cl)cc1NC(=O)C(C)N1CCN(C/C=C/c2ccccc2)CC1 (stereo not drawn) was read as Apaf-1 act 43.
Cc1noc(C)c1COc1ccccc1C(=O)N1CCN(c2cccc(Cl)c2)CC1 was read as Apaf-1 act 52.
For O=C1CC(N2CCOCC2)=NN1c1ccc([N+](=O)[O-])cc1 the results were Apaf-1 act 94.
O=C(Nc1ccc(Cl)c(Cl)c1)Nc1nc(-c2ccccc2)cs1 was read as Apaf-1 act -366*, Rh110 interf act 11 and Apaf-1 act conf2 16.
